According to ChEMBL document CHEMBL4689842, “EUbOPEN Chemogenomics Library wave 1” (2021):
Several values for one entry are separate records, joined by “and”; a condition that tells them apart may be missing. Equal values may be shown once.

Experiments:
Type in all cases: toxicity, cell-based
HEK-293T [1] = assay: Multiplex assay against HEK293T; settings: human, 10 µM, compound concentration 10 uM
Outline: (§1)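 Cells stained live at seeding with Hoechst33342, BioTracker Green Microtubule Cytoskeleton Dye, MitoTracker Red and Annexin V Alexa Fluor 680 were imaged on a CQ1 microscope at 37°C and 5% CO2 after compound addition. Their classification by CellPathfinder machine-learning gating ran from Hoechst high-intensity objects versus normal cells, to healthy, pyknosed or fragmented nuclei among normal cells, to mitotic or apoptotic among pyknosed cells. Tubulin, mitochondrial-mass and membrane-permeability phenotypes are per cents of healthy-nucleus cells.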

U2OS [2] = assay: Multiplex assay against U2OS; settings: human, 10 µM, compound concentration 10 uM; outline: as §1
HEK-293T [3] = assay: Incucyte cell viability with HEK293T; settings: human, 10 µM, compound concentration 10 uM; note: filed as whole numbers so only -1 and 0 and 1 occur
Fibroblast [4] = assay: Multiplex assay against human fibroblast; settings: 10 µM, compound concentration 10 uM; outline: as §1
U2OS [5] = assay: Incucyte cell viability with U2OS; settings: human, 10 µM, compound concentration 10 uM; note: filed as whole numbers so only -1 and 0 and 1 occur
Fibroblast [6] = assay: Incucyte cell viability with human fibroblast; settings: 10 µM, compound concentration 10 uM; note: filed as whole numbers so only -1 and 0 and 1 occur
[7] = 6 h, replicate number 1, timepoint 6 hours
[8] = 12 h, replicate number 1, timepoint 12 hours
[9] = 18 h, replicate number 1, timepoint 18 hours
[10] = 24 h, replicate number 1, timepoint 24 hours
[11] = 0 h, replicate number 1, timepoint 0 hours

CCN1CCN(Cc2ccc(NC(=O)c3ccc(C)c(Oc4ccnc5[nH]ccc45)c3)cc2C(F)(F)F)CC1.Cl.Cl.Cl.O
Population Apoptotic (%) (HEK-293T [1]; 12 h, replicate 1): 19% and 50% | Population Fragmented Nuclei (%) (HEK-293T [1]; 12 h, replicate 1): 21% and 19% | Population Healthy Nuclei (%) (HEK-293T [1]; 12 h, replicate 1): 47% and 20% | Population Hoechst High Intensity Objects (%) (HEK-293T [1]; 12 h, replicate 1): 20% and 25% | Population Membrane Permeable-Phenotype (%) (HEK-293T [1]; 12 h, replicate 1): 5% and 7% | Population Mitotic Cells (%) (HEK-293T [1]; 12 h, replicate 1): 80% and 49% | Population Normal (%) (HEK-293T [1]; 12 h, replicate 1): 79% and 74% | Population Pyknosed Nuclei (%) (HEK-293T [1]; 12 h, replicate 1): 31% and 60% | Total Cell Count (HEK-293T [1]; 12 h, replicate 1): 451 and 581 | Population Fragmented Nuclei (%) (HEK-293T [1]; 12 h, replicate 2): 3% and 6% | Population Healthy Nuclei (%) (HEK-293T [1]; 12 h, replicate 2): 66% and 86% | Population Hoechst High Intensity Objects (%) (HEK-293T [1]; 12 h, replicate 2): 5% and 2% | Population Membrane Permeable-Phenotype (%) (HEK-293T [1]; 12 h, replicate 2): 2% and 1% | Population Mitotic Cells (%) (HEK-293T [1]; 12 h, replicate 2): 47% and 87% | Population Normal (%) (HEK-293T [1]; 12 h, replicate 2): 94% and 97% | Total Cell Count (HEK-293T [1]; 12 h, replicate 2): 837 and 1347 | Population Fragmented Nuclei (%) (HEK-293T [1]; 24 h, replicate 1): 21% and 23% | Population Healthy Nuclei (%) (HEK-293T [1]; 24 h, replicate 1): 25% and 58% | Population Hoechst High Intensity Objects (%) (HEK-293T [1]; 24 h, replicate 1): 29% and 13% | Population Membrane Permeable-Phenotype (%) (HEK-293T [1]; 24 h, replicate 1): 8% and 7% | Population Normal (%) (HEK-293T [1]; 24 h, replicate 1): 70% and 86% | Total Cell Count (HEK-293T [1]; 24 h, replicate 1): 528 and 497 | Population Healthy Nuclei (%) (HEK-293T [1]; 24 h, replicate 2): 71% and 83% | Population Hoechst High Intensity Objects (%) (HEK-293T [1]; 24 h, replicate 2): 6% and 5% | Population Membrane Permeable-Phenotype (%) (HEK-293T [1]; 24 h, replicate 2): 1% and 3% | Population Mitotic Cells (%) (HEK-293T [1]; 24 h, replicate 2): 32% and 91% | Population Normal (%) (HEK-293T [1]; 24 h, replicate 2): 93% and 94% | Total Cell Count (HEK-293T [1]; 24 h, replicate 2): 779 and 2092 | Population Apoptotic (%) (U2OS [2]; 12 h, replicate 1): 66% and 38% | Population Healthy Nuclei (%) (U2OS [2]; 12 h, replicate 1): 34% and 87% | Population Hoechst High Intensity Objects (%) (U2OS [2]; 12 h, replicate 1): 7% and 4% | Population Membrane Permeable-Phenotype (%) (U2OS [2]; 12 h, replicate 1): 18% and 17% | Population Mitotic Cells (%) (U2OS [2]; 12 h, replicate 1): 33% and 61% | Population Normal (%) (U2OS [2]; 12 h, replicate 1): 92% and 95% | Total Cell Count (U2OS [2]; 12 h, replicate 1): 219 and 182 | Population Fragmented Nuclei (%) (U2OS [2]; 12 h, replicate 2): 17% and 9% | Population Healthy Nuclei (%) (U2OS [2]; 12 h, replicate 2): 40% and 83% | Population Hoechst High Intensity Objects (%) (U2OS [2]; 12 h, replicate 2): 14% and 11% | Population Membrane Permeable-Phenotype (%) (U2OS [2]; 12 h, replicate 2): 20% and 10% | Population Mitotic Cells (%) (U2OS [2]; 12 h, replicate 2): 30% and 87% | Population Normal (%) (U2OS [2]; 12 h, replicate 2): 85% and 88% | Population Pyknosed Nuclei (%) (U2OS [2]; 12 h, replicate 2): 42% | Total Cell Count (U2OS [2]; 12 h, replicate 2): 113 and 91 | Population Apoptotic (%) (U2OS [2]; 24 h, replicate 1): 37% | Population Normal (%) (U2OS [2]; 24 h, replicate 1): 79% and 98% | Population Pyknosed Nuclei (%) (U2OS [2]; 24 h, replicate 1): 10% | Population Tubulin-Different-Phenotype (%) (U2OS [2]; 24 h, replicate 1): 10% | Total Cell Count (U2OS [2]; 24 h, replicate 1): 255 and 248 | Population Apoptotic (%) (U2OS [2]; 24 h, replicate 2): 90% and 58% | Population Fragmented Nuclei (%) (U2OS [2]; 24 h, replicate 2): 16% and 11% | Population Hoechst High Intensity Objects (%) (U2OS [2]; 24 h, replicate 2): 23% and 18% | Population Normal (%) (U2OS [2]; 24 h, replicate 2): 76% and 81% | Total Cell Count (U2OS [2]; 24 h, replicate 2): 133 and 117 | Growth Rate (HEK-293T [3]; 0 h, replicate number 2, timepoint 0 hours): 0 | Growth Rate (HEK-293T [3]; [7]): 0 | Growth Rate (HEK-293T [3]; [8]): 0 | Growth Rate (HEK-293T [3]; [9]): 0 | Growth Rate (HEK-293T [3]; [10]): 0 | Population Apoptotic (%) (Fibroblast [4]; 12 h, replicate 1): 75% and 44% | Population Fragmented Nuclei (%) (Fibroblast [4]; 12 h, replicate 1): 42% and 25% | Population Healthy Nuclei (%) (Fibroblast [4]; 12 h, replicate 1): 42% and 50% | Population Hoechst High Intensity Objects (%) (Fibroblast [4]; 12 h, replicate 1): 20% | Population Membrane Permeable-Phenotype (%) (Fibroblast [4]; 12 h, replicate 1): 6% and 2% | Population Mitochondria Different-Phenotype (%) (Fibroblast [4]; 12 h, replicate 1): 8% | Population Mitotic Cells (%) (Fibroblast [4]; 12 h, replicate 1): 25% and 55% | Population Normal (%) (Fibroblast [4]; 12 h, replicate 1): 79% | Population Pyknosed Nuclei (%) (Fibroblast [4]; 12 h, replicate 1): 14% and 25% | Population Tubulin-Different-Phenotype (%) (Fibroblast [4]; 12 h, replicate 1): 13% and 25% | Total Cell Count (Fibroblast [4]; 12 h, replicate 1): 169 and 323 | Population Fragmented Nuclei (%) (Fibroblast [4]; 12 h, replicate 2): 74% and 45% | Population Healthy Nuclei (%) (Fibroblast [4]; 12 h, replicate 2): 23% and 34% | Population Hoechst High Intensity Objects (%) (Fibroblast [4]; 12 h, replicate 2): 36% and 41% | Population Membrane Permeable-Phenotype (%) (Fibroblast [4]; 12 h, replicate 2): 18% and 0% | Population Mitochondria Different-Phenotype (%) (Fibroblast [4]; 12 h, replicate 2): 0% and 12% | Population Mitotic Cells (%) (Fibroblast [4]; 12 h, replicate 2): 100% and 44% | Population Normal (%) (Fibroblast [4]; 12 h, replicate 2): 63% and 58% | Population Tubulin-Different-Phenotype (%) (Fibroblast [4]; 12 h, replicate 2): 18% and 37% | Total Cell Count (Fibroblast [4]; 12 h, replicate 2): 74 and 79 | Population Apoptotic (%) (Fibroblast [4]; 24 h, replicate 1): 76% and 41% | Population Fragmented Nuclei (%) (Fibroblast [4]; 24 h, replicate 1): 45% and 29% | Population Healthy Nuclei (%) (Fibroblast [4]; 24 h, replicate 1): 46% | Population Hoechst High Intensity Objects (%) (Fibroblast [4]; 24 h, replicate 1): 23% and 52% | Population Membrane Permeable-Phenotype (%) (Fibroblast [4]; 24 h, replicate 1): 5% and 2% | Population Mitochondria Different-Phenotype (%) (Fibroblast [4]; 24 h, replicate 1): 13% and 14% | Population Mitotic Cells (%) (Fibroblast [4]; 24 h, replicate 1): 23% and 58% | Population Normal (%) (Fibroblast [4]; 24 h, replicate 1): 76% and 47% | Population Pyknosed Nuclei (%) (Fibroblast [4]; 24 h, replicate 1): 8% and 23% | Population Tubulin-Different-Phenotype (%) (Fibroblast [4]; 24 h, replicate 1): 20% and 32% | Total Cell Count (Fibroblast [4]; 24 h, replicate 1): 210 and 306 | Population Apoptotic (%) (Fibroblast [4]; 24 h, replicate 2): 50% and 30% | Population Fragmented Nuclei (%) (Fibroblast [4]; 24 h, replicate 2): 59% and 50% | Population Healthy Nuclei (%) (Fibroblast [4]; 24 h, replicate 2): 36% and 19% | Population Hoechst High Intensity Objects (%) (Fibroblast [4]; 24 h, replicate 2): 38% and 40% | Population Mitotic Cells (%) (Fibroblast [4]; 24 h, replicate 2): 50% and 69% | Population Normal (%) (Fibroblast [4]; 24 h, replicate 2): 61% and 60% | Population Tubulin-Different-Phenotype (%) (Fibroblast [4]; 24 h, replicate 2): 41% and 50% | Total Cell Count (Fibroblast [4]; 24 h, replicate 2): 76 and 70 | Growth Rate (U2OS [5]; [11]): 0 | Growth Rate (U2OS [5]; [7]): 0 | Growth Rate (U2OS [5]; 6 h, replicate number 2, timepoint 6 hours): 1 | Growth Rate (U2OS [5]; [8]): 0 | Growth Rate (U2OS [5]; [9]): 0 | Growth Rate (U2OS [5]; [10]): 0 | Growth Rate (Fibroblast [6]; [11]): 0 | Growth Rate (Fibroblast [6]; [7]): 1 | Growth Rate (Fibroblast [6]; [8]): 0 | Growth Rate (Fibroblast [6]; [9]): 0 | Growth Rate (Fibroblast [6]; [10]): 0
